The values that follow come from ChEMBL document CHEMBL1126152, “Fluoronaphthyridines as antibacterial agents. 4. Synthesis and structure-activity relationships of 5-substituted-6-fluoro-7-(cycloalkylamino)-1,4-dihydro-4-oxo-1,8- naphthyridine-3-carboxylic acids” (J Med Chem, 1992).

≈ marks a conversion by molar mass, not a printed value.

The subject of one data set is Enterobacter cloacae. As to the kind of experiment: In vitro for antibacterial activity against Enterobacter cloacae. Format: functional.
A further data set deals with Bacteroides fragilis. As to the kind of experiment: In vitro for antibacterial activity against […]. Type of data set: functional. Put shortly:
(§1)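 MIC by serial 2-fold broth dilution in nutrient broth with an inoculum of 10^6 CFU/mL. Compound range was 0.0005–250 μg/mL. Plates were incubated 18 h at 37 °C. MIC was taken as the lowest concentration preventing visible growth.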

A further data set deals with Klebsiella pneumoniae. Kind of data set: In vitro for antibacterial activity against Klebsiella pneumoniae. Type of data set: functional. An outline of the steps: as §1
In a further data set the test system is Escherichia coli. Kind of data set: In vitro for antibacterial activity against Escherichia coli. Format: functional. An outline of the steps:
as §1

A further data set relates to Staphylococcus aureus. Kind of data set: Antibacterial activity against Staphylococcus aureus. Type of data set: functional.
A further data set relates to Serratia marcescens. Kind of data set: In vitro for antibacterial activity against Serratia marcescens. Type of data set: functional. An outline of the steps: as §1
A further data set concerns Enterococcus faecalis. Kind of data set: In vitro for antibacterial activity against Enterococcus faecalis. Format: functional. An outline of the steps:
as §1

The subject of the next data set is Morganella morganii. As to the kind of experiment: In vitro for antibacterial activity against Morganella morganii. Type of data set: functional. Put shortly: as §1
In another data set the test system is Proteus mirabilis. As to the kind of experiment: In vitro for antibacterial activity against Proteus mirabilis. Format: functional. An outline of the steps:
as §1

Another data set has as its system Streptococcus pneumoniae. Kind of data set: Antibacterial activity against Streptococcus pneumoniae. Type of data set: functional.
Another data set relates to Pseudomonas aeruginosa. As to the kind of experiment: In vitro for antibacterial activity against Pseudomonas aeruginosa. Format: functional. An outline of the steps:
as §1

A short description of data set [1]: Partition coefficient (logD). To be noted: octanol/water.
Data set [2] can be described thus: Solubility was measured at PH - 7.2 buffer.

Regarding `CC(C)(C)n1cc(C(=O)O)c(=O)c2cc(F)c(N3CC[C@H](N)C3)nc21`, the MIC in the data set on Enterobacter cloacae came out at 0.03 µg/mL (≈ 0.0861 µM); against Bacteroides fragilis it was 1 µg/mL (≈ 2.87 µM); against Klebsiella pneumoniae, 0.03 µg/mL (≈ 0.0861 µM); against Escherichia coli, 0.02 µg/mL (≈ 0.0574 µM); with Staphylococcus aureus it was 0.004 µg/mL (≈ 0.0115 µM); against Serratia marcescens, 0.25 µg/mL (≈ 0.718 µM). Besides, the MIC with Enterococcus faecalis stood at 0.06 µg/mL (≈ 0.172 µM); in the data set with Morganella morganii, 0.13 µg/mL (≈ 0.373 µM); against Proteus mirabilis, 0.13 µg/mL (≈ 0.373 µM); against Streptococcus pneumoniae, 0.008 µg/mL (≈ 0.023 µM); with Pseudomonas aeruginosa, 0.25 µg/mL (≈ 0.718 µM).
Consider `N[C@H]1CCN(c2nc3c(cc2F)c(=O)c(C(=O)O)cn3-c2ccc(F)cc2F)C1`, for which the MIC with Enterobacter cloacae came out at 0.016 µg/mL (≈ 0.0396 µM); with Bacteroides fragilis it was 0.5 µg/mL (≈ 1.24 µM); with Klebsiella pneumoniae, 0.008 µg/mL (≈ 0.0198 µM); against Escherichia coli it was 0.008 µg/mL (≈ 0.0198 µM); in the data set with Staphylococcus aureus, 0.008 µg/mL (≈ 0.0198 µM); against Serratia marcescens, 0.06 µg/mL (≈ 0.148 µM). The MIC amounted to 0.13 µg/mL (≈ 0.322 µM) in the data set on Enterococcus faecalis; 0.06 µg/mL (≈ 0.148 µM) in the data set on Morganella morganii; 0.03 µg/mL (≈ 0.0742 µM) with Proteus mirabilis; 0.06 µg/mL (≈ 0.148 µM) against Streptococcus pneumoniae; 0.25 µg/mL (≈ 0.618 µM) against Pseudomonas aeruginosa.
On to `CC(C)(CF)n1cc(C(=O)O)c(=O)c2cc(F)c(N3CC[C@H](N)C3)nc21`, for which the MIC is 0.13 µg/mL (≈ 0.355 µM) in the data set with Enterobacter cloacae; 16 µg/mL (≈ 43.7 µM) against Bacteroides fragilis; 0.03 µg/mL (≈ 0.0819 µM) in the data set on Klebsiella pneumoniae; 0.03 µg/mL (≈ 0.0819 µM) against Escherichia coli; 0.03 µg/mL (≈ 0.0819 µM) in the data set with Staphylococcus aureus; 0.25 µg/mL (≈ 0.682 µM) in the data set with Serratia marcescens. Further, the MIC against Enterococcus faecalis was 4 µg/mL (≈ 10.9 µM); against Morganella morganii, 0.06 µg/mL (≈ 0.164 µM); in the data set on Proteus mirabilis it was 0.5 µg/mL (≈ 1.36 µM); in the data set with Streptococcus pneumoniae it was 0.03 µg/mL (≈ 0.0819 µM); against Pseudomonas aeruginosa it was 1 µg/mL (≈ 2.73 µM). Besides, in data set [1], the logD was -0.56.
Take `N[C@H]1CCN(c2nc3c(c(-c4ccccc4)c2F)c(=O)c(C(=O)O)cn3C2CC2)C1`: the MIC in the data set with Enterobacter cloacae is 2 µg/mL (≈ 4.9 µM); with Bacteroides fragilis, 125 µg/mL (≈ 306 µM); against Klebsiella pneumoniae it was 2 µg/mL (≈ 4.9 µM); in the data set on Escherichia coli it was 1 µg/mL (≈ 2.45 µM); in the data set on Staphylococcus aureus, 2 µg/mL (≈ 4.9 µM); against Serratia marcescens, 16 µg/mL (≈ 39.2 µM). Besides, the MIC against Enterococcus faecalis amounted to 64 µg/mL (≈ 157 µM); in the data set with Morganella morganii, 8 µg/mL (≈ 19.6 µM); in the data set with Proteus mirabilis it was 16 µg/mL (≈ 39.2 µM); in the data set with Streptococcus pneumoniae, 8 µg/mL (≈ 19.6 µM); in the data set with Pseudomonas aeruginosa, 32 µg/mL (≈ 78.3 µM).
Consider `CCc1c(F)c(N2CCNCC2)nc2c1c(=O)c(C(=O)O)cn2C1CC1`, for which the MIC against Enterobacter cloacae worked out at 1 µg/mL (≈ 2.77 µM); against Bacteroides fragilis, 1 µg/mL (≈ 2.77 µM); in the data set on Klebsiella pneumoniae, 1 µg/mL (≈ 2.77 µM); in the data set on Escherichia coli, 0.5 µg/mL (≈ 1.39 µM); against Staphylococcus aureus, 0.5 µg/mL (≈ 1.39 µM); in the data set with Serratia marcescens, 1 µg/mL (≈ 2.77 µM). The MIC against Enterococcus faecalis stood at 16 µg/mL (≈ 44.4 µM); against Morganella morganii, 4 µg/mL (≈ 11.1 µM); against Proteus mirabilis, 8 µg/mL (≈ 22.2 µM); in the data set with Streptococcus pneumoniae, 0.25 µg/mL (≈ 0.694 µM); against Pseudomonas aeruginosa, 16 µg/mL (≈ 44.4 µM).
In [2], `CC(C)(C)n1cc(C(=O)O)c(=O)c2cc(F)c(N3CCNCC3)nc21` registered a solubility of 820 µg/mL (≈ 2350 µM). The MIC against Enterobacter cloacae was determined as 0.06 µg/mL (≈ 0.172 µM); in the data set with Bacteroides fragilis, 8 µg/mL (≈ 23 µM); against Klebsiella pneumoniae it was 0.03 µg/mL (≈ 0.0861 µM); in the data set with Escherichia coli, 0.02 µg/mL (≈ 0.0574 µM); in the data set on Staphylococcus aureus, 0.06 µg/mL (≈ 0.172 µM); in the data set with Serratia marcescens, 0.06 µg/mL (≈ 0.172 µM). Also, the MIC against Enterococcus faecalis was 1 µg/mL (≈ 2.87 µM); with Morganella morganii, 0.06 µg/mL (≈ 0.172 µM); against Proteus mirabilis it was 0.13 µg/mL (≈ 0.373 µM); against Streptococcus pneumoniae it was 1 µg/mL (≈ 2.87 µM); with Pseudomonas aeruginosa it was 0.5 µg/mL (≈ 1.44 µM). In data set [1], the logD was -0.33.
As to `Cc1c(F)c(N2CC[C@H](N)C2)nc2c1c(=O)c(C(=O)O)cn2C(C)(C)CF`, the MIC worked out at 0.25 µg/mL (≈ 0.657 µM) in the data set with Enterobacter cloacae; 2 µg/mL (≈ 5.26 µM) against Bacteroides fragilis; 0.03 µg/mL (≈ 0.0789 µM) in the data set with Klebsiella pneumoniae; 0.016 µg/mL (≈ 0.0421 µM) in the data set on Escherichia coli; 0.25 µg/mL (≈ 0.657 µM) in the data set on Staphylococcus aureus; 0.5 µg/mL (≈ 1.31 µM) in the data set with Serratia marcescens. Besides, the MIC came out at 2 µg/mL (≈ 5.26 µM) against Enterococcus faecalis; 0.5 µg/mL (≈ 1.31 µM) in the data set on Morganella morganii; 0.5 µg/mL (≈ 1.31 µM) in the data set with Proteus mirabilis; 2 µg/mL (≈ 5.26 µM) against Streptococcus pneumoniae; 2 µg/mL (≈ 5.26 µM) in the data set on Pseudomonas aeruginosa.
As for `Cc1c(F)c(N2CCNCC2)nc2c1c(=O)c(C(=O)O)cn2-c1ccc(F)cc1F`, the MIC was 0.03 µg/mL (≈ 0.0717 µM) in the data set on Enterobacter cloacae; 4 µg/mL (≈ 9.56 µM) against Bacteroides fragilis; 0.03 µg/mL (≈ 0.0717 µM) with Klebsiella pneumoniae; 0.016 µg/mL (≈ 0.0382 µM) against Escherichia coli; 0.016 µg/mL (≈ 0.0382 µM) with Staphylococcus aureus; 0.25 µg/mL (≈ 0.598 µM) in the data set on Serratia marcescens. Further, the MIC against Enterococcus faecalis worked out at 1 µg/mL (≈ 2.39 µM); against Morganella morganii, 0.13 µg/mL (≈ 0.311 µM); in the data set with Proteus mirabilis, 0.25 µg/mL (≈ 0.598 µM); in the data set with Streptococcus pneumoniae, 0.25 µg/mL (≈ 0.598 µM); in the data set with Pseudomonas aeruginosa, 1 µg/mL (≈ 2.39 µM).

As a reminder, the MIC is the lowest concentration that inhibits growth of the organism. Low values mean a more susceptible organism, high ones a less susceptible organism. In general, logD refers to lipophilicity at a set pH, counting ionised and neutral species. A high value points to higher lipophilicity. As a reminder, the solubility is the concentration that dissolves in the medium under given conditions.
